Laboratory results as given in ChEMBL document CHEMBL1212735, “Metronidazole resistance in Prevotella spp. and description of a new nim gene in Prevotella baroniae” (2010).
In brackets after ≈: the same amount, converted by molar mass.

Experiments:
Assay type in all cases: functional
Prevotella baroniae [1] = assay: Antimicrobial activity against Prevotella baroniae LBN 430 expressing nimI gene assessed as inhibition of growth after three consecutive subcultures on compound free medium by agar dilution method; conditions: Segatella baroniae
Method in brief: (§1)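 Stability of induced resistance: metronidazole-selected isolates were subcultured three consecutive times on drug-free brucella blood agar (5% sheep blood, hemin, vitamin K1) under anaerobic conditions, then MIC was redetermined by CLSI agar dilution. Resistance was called stable if the MIC held within ±1 dilution. Duplicate experiments.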

Prevotella baroniae [2] = assay: Antimicrobial activity against Prevotella baroniae LBN 475 expressing nimI gene assessed as inhibition of growth after three consecutive subcultures on compound free medium by agar dilution method; conditions: Segatella baroniae; method in brief: as §1
Prevotella buccae = assay: Antimicrobial activity against Prevotella buccae LBN 465 deficient in nimI gene assessed as inhibition of growth after three consecutive subcultures on compound free medium by agar dilution method; conditions: Segatella buccae
Method in brief: (§2)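 Resistance induction: bacterial suspensions were plated on supplemented brucella blood agar with rising metronidazole concentrations. Colonies from the highest concentration were tested by agar dilution. MIC was then redetermined after three consecutive subcultures on drug-free agar. Resistance counted as stable if the MIC held within ±1 dilution. Anaerobic growth at 37°C. Duplicate experiments.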

Bacteroides fragilis [3] = assay: Antimicrobial activity against Bacteroides fragilis ATCC 25285T deficient in nimI gene assessed as inhibition of growth after three consecutive subcultures on compound free medium by agar dilution method; method in brief: as §2
Prevotella baroniae [4] = assay: Antimicrobial activity against Prevotella baroniae LBN 427 expressing nim gene assessed as inhibition of growth at 48 hrs by agar dilution method; conditions: Segatella baroniae, LBN 427, 48 h
Method in brief: (§3)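 Metronidazole MIC by agar dilution (CLSI M11-A7) on brucella agar with 5% sheep blood, hemin and vitamin K1. Plates were read after 48 h at 35°C under anaerobic conditions. Susceptible was MIC ≤ 4 μg/ml and resistant MIC ≥ 8 μg/ml (EUCAST). B. fragilis ATCC 25285T and B. thetaiotaomicron ATCC 29741 were run as controls. Duplicate assays.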

Prevotella baroniae [5] = assay: Antimicrobial activity against Prevotella baroniae LBN 466 expressing nim gene assessed as inhibition of growth at 48 hrs by agar dilution method; conditions: Segatella baroniae, LBN 466, 48 h; method in brief: as §3
Prevotella baroniae [6] = assay: Antimicrobial activity against Prevotella baroniae LBP 19 expressing nim gene assessed as inhibition of growth at 48 hrs by agar dilution method; conditions: Segatella baroniae, LBP 19, 48 h; method in brief: as §3
Prevotella bivia [7] = assay: Antimicrobial activity against Prevotella bivia LBN 331 deficient in nim gene assessed as inhibition of growth at 48 hrs by agar dilution method; conditions: LBN 331, 48 h; method in brief: as §3
Prevotella bivia [8] = assay: Antimicrobial activity against Prevotella bivia LBN 332 deficient in nim gene assessed as inhibition of growth at 48 hrs by agar dilution method; conditions: LBN 332, 48 h; method in brief: as §3
Prevotella bivia [9] = assay: Antimicrobial activity against Prevotella bivia LBN 365 deficient in nim gene assessed as inhibition of growth at 48 hrs by agar dilution method; conditions: LBN 365, 48 h; method in brief: as §3
Prevotella bivia [10] = assay: Antimicrobial activity against Prevotella bivia LBN 445 deficient in nim gene assessed as inhibition of growth at 48 hrs by agar dilution method; conditions: LBN 445, 48 h
Method in brief: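 Agar dilution MIC on brucella agar with 5% sheep blood, hemin and vitamin K1, following CLSI M11-A7. Plates read after 48 h at 35°C under anaerobic conditions, with B. fragilis ATCC 25285T and B. thetaiotaomicron ATCC 29741 as controls. Assays in duplicate. Isolates kept at −80°C in brucella broth with 15% glycerol. Interpretation used EUCAST breakpoints (S ≤4, R ≥8 μg/ml).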

Prevotella bivia [11] = assay: Antimicrobial activity against Prevotella bivia LBN 467 deficient in nim gene assessed as inhibition of growth at 48 hrs by agar dilution method; conditions: LBN 467, 48 h; method in brief: as §3
Prevotella bivia [12] = assay: Antimicrobial activity against Prevotella bivia LBP 38 deficient in nim gene assessed as inhibition of growth at 48 hrs by agar dilution method; conditions: LBP 38, 48 h; method in brief: as §3
Prevotella bivia [13] = assay: Antimicrobial activity against Prevotella bivia LBP 52 deficient in nim gene assessed as inhibition of growth at 48 hrs by agar dilution method; conditions: LBP 52, 48 h; method in brief: as §3
Prevotella bivia [14] = assay: Antimicrobial activity against Prevotella bivia LBP 65 deficient in nim gene assessed as inhibition of growth at 48 hrs by agar dilution method; conditions: LBP 65, 48 h; method in brief: as §3
Prevotella bivia [15] = assay: Antimicrobial activity against slow growing colonies of Prevotella bivia LBN 330 deficient in nim gene assessed as inhibition of growth at 48 hrs by agar dilution method; conditions: LBN 330, 48 h
Method in brief: (§4)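 Slowly growing colonies inside the Etest inhibition zone, seen after prolonged incubation (an additional 72 h after the 48 h reading), were subcultured without antibiotic. They were then retested for metronidazole MIC by agar dilution on supplemented brucella blood agar under anaerobic conditions.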

Prevotella bivia [16] = assay: Antimicrobial activity against slow growing colonies of Prevotella bivia LBN 331 deficient in nim gene assessed as inhibition of growth at 48 hrs by agar dilution method; conditions: LBN 331, 48 h; method in brief: as §4
Prevotella bivia [17] = assay: Antimicrobial activity against slow growing colonies of Prevotella bivia LBN 339 deficient in nim gene assessed as inhibition of growth at 48 hrs by agar dilution method; conditions: LBN 339, 48 h; method in brief: as §4
Prevotella bivia [18] = assay: Antimicrobial activity against slow growing colonies of Prevotella bivia LBN 346 deficient in nim gene assessed as inhibition of growth at 48 hrs by agar dilution method; conditions: LBN 346, 48 h; method in brief: as §4
Prevotella bivia [19] = assay: Antimicrobial activity against slow growing colonies of Prevotella bivia LBN 361 deficient in nim gene assessed as inhibition of growth at 48 hrs by agar dilution method; conditions: LBN 361, 48 h
Method in brief: (§5)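 Metronidazole MIC by agar dilution per CLSI M11-A7 on brucella agar with 5% sheep blood, hemin and vitamin K1. Plates incubated anaerobically at 35°C and read at 48 h, with a second reading after a further 72 h. B. fragilis ATCC 25285T and B. thetaiotaomicron ATCC 29741 served as controls. Done in duplicate; EUCAST breakpoints applied (S ≤4, R ≥8 μg/ml).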

Prevotella bivia [20] = assay: Antimicrobial activity against slow growing colonies of Prevotella bivia LBN 365 deficient in nim gene assessed as inhibition of growth at 48 hrs by agar dilution method; conditions: LBN 365, 48 h; method in brief: as §5
Prevotella bivia [21] = assay: Antimicrobial activity against slow growing colonies of Prevotella bivia LBN 464 deficient in nim gene assessed as inhibition of growth at 48 hrs by agar dilution method; conditions: LBN 464, 48 h; method in brief: as §5
Prevotella nanceiensis = assay: Antimicrobial activity against slow growing colonies of Prevotella nanceiensis LBN 293b deficient in nim gene assessed as inhibition of growth at 48 hrs by agar dilution method; conditions: Hoylesella nanceiensis; method in brief: as §5
Bacteroides fragilis [22] = assay: Antimicrobial activity against Bacteroides fragilis ATCC 25285T deficient in nimI gene assessed as inhibition of growth at 48 hrs by agar dilution method; method in brief: as §3
Prevotella baroniae [23] = assay: Antimicrobial activity against Prevotella baroniae DSM 16972T expressing nimI gene assessed as inhibition of growth after several passages on plates containing increasing concentrations of compound by agar dilution method; conditions: Segatella baroniae
Method in brief: (§6)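 Induction of metronidazole resistance: bacterial suspensions inoculated onto brucella blood agar (5% sheep blood, hemin, vitamin K1) containing metronidazole at increasing concentrations, grown anaerobically at 37°C. Colonies growing at the highest concentration were retested for MIC by CLSI agar dilution on the same agar. Duplicate experiments.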

Prevotella baroniae [24] = assay: Antimicrobial activity against Prevotella baroniae LBN 432 expressing nimI gene assessed as inhibition of growth after several passages on plates containing increasing concentration of compound by agar dilution method; conditions: Segatella baroniae; method in brief: as §6

`Cc1ncc([N+](=O)[O-])n1CCO` [METRONIDAZOLE] showed an MIC (Prevotella baroniae [1]) of 128 µg/mL (≈ 748 µM), an MIC (Prevotella baroniae [2]) of 256 µg/mL (≈ 1500 µM) and an MIC (Prevotella buccae) of 64 µg/mL (≈ 374 µM). For the same molecule, the MIC (Bacteroides fragilis [3]) was 128 µg/mL (≈ 748 µM), the MIC (Prevotella baroniae [4]) was 4 µg/mL (≈ 23.4 µM) and the MIC (Prevotella baroniae [5]) was 2 µg/mL (≈ 11.7 µM). For the same molecule, the MIC (Prevotella baroniae [6]) was 1 µg/mL (≈ 5.84 µM), the MIC (Prevotella bivia [7]) was 2 µg/mL (≈ 11.7 µM) and the MIC (Prevotella bivia [8]) was 4 µg/mL (≈ 23.4 µM). It also gave an MIC (Prevotella bivia [9]) of 4 µg/mL (≈ 23.4 µM), an MIC (Prevotella bivia [10]) of 0.5 µg/mL (≈ 2.92 µM) and an MIC (Prevotella bivia [11]) of 16 µg/mL (≈ 93.5 µM). The MIC (Prevotella bivia [12]) was 2 µg/mL (≈ 11.7 µM), the MIC (Prevotella bivia [13]) was 4 µg/mL (≈ 23.4 µM) and the MIC (Prevotella bivia [14]) was 4 µg/mL (≈ 23.4 µM). The MIC (Prevotella bivia [15]) was 16 µg/mL (≈ 93.5 µM), the MIC (Prevotella bivia [16]) was 16 µg/mL (≈ 93.5 µM) and the MIC (Prevotella bivia [17]) was 16 µg/mL (≈ 93.5 µM). The MIC (Prevotella bivia [18]) was 16 µg/mL (≈ 93.5 µM), the MIC (Prevotella bivia [19]) was 32 µg/mL (≈ 187 µM) and the MIC (Prevotella bivia [20]) was 8 µg/mL (≈ 46.7 µM). It also gave an MIC (Prevotella bivia [21]) of 16 µg/mL (≈ 93.5 µM), an MIC (Prevotella nanceiensis) of 32 µg/mL (≈ 187 µM) and an MIC (Bacteroides fragilis [22]) of 0.5 µg/mL (≈ 2.92 µM). The MIC (Prevotella baroniae [23]) was 16 µg/mL (≈ 93.5 µM) and the MIC (Prevotella baroniae [24]) was 64 µg/mL (≈ 374 µM).
